Measurements reported in article PMC4834983 (Journal of medicinal chemistry, 2015).

Key:
U251MG cells [1] = assay: Scratch assay for migration; format: cell-based, human; conditions: 5 μM, 19-h treatment
Outline: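 Sub-confluent U251MG monolayers wounded with pipette tips and treated once with test compound (0–5 μM) or DMSO vehicle. Cells allowed to migrate into the denuded area over 19 h, then imaged by microscopy at 10×.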

pStat1 = assay: Immunoblotting, EGF-stimulated NIH3T3/hEGFR fibroblasts; format: cell-based, mouse; conditions: 5 μM pre-treatment
Outline: (§1)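 NIH3T3/hEGFR fibroblasts pretreated with or without 5 μM test compound for 3 h, then stimulated with 1 μg/ml EGF for 12 min. Whole-cell lysates, equal total protein, immunoblotted for pStat1/Stat1, pStat5/Stat5 and pErk1/2/Erk1/2.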

Stat1:Stat1 = biological target: T1, Stat1:Stat1 (Mus musculus, UniProt P42225); assay: Cell-free EMSA, EGF-stimulated NIH3T3/hEGFR nuclear extracts; format: biochemical; conditions: 5 μM, 30 min pre-incubation
T1 sequence (P42225 2-749 limits assumed): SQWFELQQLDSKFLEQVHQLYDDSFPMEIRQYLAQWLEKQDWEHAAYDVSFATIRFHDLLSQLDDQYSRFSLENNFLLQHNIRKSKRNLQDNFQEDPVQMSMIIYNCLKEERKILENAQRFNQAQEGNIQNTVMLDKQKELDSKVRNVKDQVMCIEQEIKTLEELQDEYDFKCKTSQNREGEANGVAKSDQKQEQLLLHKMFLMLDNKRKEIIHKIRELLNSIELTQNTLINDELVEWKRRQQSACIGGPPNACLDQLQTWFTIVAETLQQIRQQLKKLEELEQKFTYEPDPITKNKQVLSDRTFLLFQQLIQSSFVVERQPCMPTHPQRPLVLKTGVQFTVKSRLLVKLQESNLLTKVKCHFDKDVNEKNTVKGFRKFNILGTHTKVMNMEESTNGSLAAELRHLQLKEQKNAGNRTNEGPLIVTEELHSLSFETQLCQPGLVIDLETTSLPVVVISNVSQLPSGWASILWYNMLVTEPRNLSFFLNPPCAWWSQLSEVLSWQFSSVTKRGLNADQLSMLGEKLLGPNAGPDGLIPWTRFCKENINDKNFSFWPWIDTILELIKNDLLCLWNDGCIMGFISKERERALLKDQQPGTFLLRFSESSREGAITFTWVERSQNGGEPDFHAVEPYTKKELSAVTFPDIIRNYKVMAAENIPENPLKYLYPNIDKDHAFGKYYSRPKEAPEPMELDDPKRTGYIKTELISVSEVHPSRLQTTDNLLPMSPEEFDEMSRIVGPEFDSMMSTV
Outline: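 Nuclear extracts from EGF-stimulated NIH3T3/hEGFR fibroblasts, containing active Stat1, Stat3 and Stat5, preincubated with 5 μM test compound for 30 min at room temperature. Then incubated 30 min with 32P-labelled probe before EMSA: hSIE (Stat1/Stat3 binding) or MGFe (bovine β-casein element; Stat1/Stat5 binding). STAT:DNA bands quantified as percent of control.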

U373MG cells = assay: CyQuant cell proliferation assay; format: cell-based; conditions: Homo sapiens, U373 MG, 72 h, read-out: IC50 cell proliferation U373MG
Outline: (§2)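 CyQuant DNA-dye proliferation assay on cultured cells after 72 h exposure to test compound. Viability expressed relative to DMSO-treated control cells.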

pStat5 = assay: Immunoblotting, EGF-stimulated NIH3T3/hEGFR fibroblasts; format: cell-based, mouse; conditions: 5 μM pre-treatment
Outline: as §1

U251MG cells [2] = assay: Immunofluorescence staining/confocal microscopy of mitosis; format: cell-based, human; conditions: 15 h treatment
Outline: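 U251MG cells on coverslips synchronised by double thymidine block (2 mM) and released for 9 h. Then given DMSO, 100 nM paclitaxel or 8 μM test compound for 15 h. Fixed in 4% paraformaldehyde, permeabilised with 0.1% digitonin and blocked in 0.2% BSA. Stained with anti-β-tubulin (1:350) and anti-MAP1B (1:300) for 1 h at room temperature, then fluorescent secondaries and DAPI; confocal imaging.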

MCF-7 cells = assay: CyQuant cell proliferation assay; format: cell-based; conditions: Homo sapiens, MCF7, 72 h, read-out: IC50 cell proliferation MCF-7
Outline: as §2

U251MG cells [3] = assay: BrdU incorporation assay; format: cell-based, human; conditions: 5 μM, at 24 h
Outline: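 U251MG cells on glass coverslips exposed to DMSO or 5 μM test compound for 3–24 h. BrdU (10 micromolar) added for the final 2 h. Fixed in 4% paraformaldehyde for 10 min, stained with anti-BrdU antibody and counterstained with DAPI. Imaged by fluorescence microscopy, and cells counted.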

NIH3T3 cells = assay: Colony survival assay; format: cell-based, mouse; conditions: 2.5 μM or less
Outline: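 Cells seeded as single cells at 250 per well and treated once the next day with test compound (0–5 μM) for 72 h. Grown until large colonies were visible: 1 week for NIH3T3, 2 weeks for U251MG. Colonies stained with crystal violet for 4 h and counted.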

Stat3:Stat3 = Stat3:Stat3 (Mus musculus, UniProt P42227); assay: Cell-free EMSA, nuclear extracts pre-incubated with compound, hSIE probe; format: biochemical
Chain of Stat3:Stat3 (P42227 2-770 limits assumed): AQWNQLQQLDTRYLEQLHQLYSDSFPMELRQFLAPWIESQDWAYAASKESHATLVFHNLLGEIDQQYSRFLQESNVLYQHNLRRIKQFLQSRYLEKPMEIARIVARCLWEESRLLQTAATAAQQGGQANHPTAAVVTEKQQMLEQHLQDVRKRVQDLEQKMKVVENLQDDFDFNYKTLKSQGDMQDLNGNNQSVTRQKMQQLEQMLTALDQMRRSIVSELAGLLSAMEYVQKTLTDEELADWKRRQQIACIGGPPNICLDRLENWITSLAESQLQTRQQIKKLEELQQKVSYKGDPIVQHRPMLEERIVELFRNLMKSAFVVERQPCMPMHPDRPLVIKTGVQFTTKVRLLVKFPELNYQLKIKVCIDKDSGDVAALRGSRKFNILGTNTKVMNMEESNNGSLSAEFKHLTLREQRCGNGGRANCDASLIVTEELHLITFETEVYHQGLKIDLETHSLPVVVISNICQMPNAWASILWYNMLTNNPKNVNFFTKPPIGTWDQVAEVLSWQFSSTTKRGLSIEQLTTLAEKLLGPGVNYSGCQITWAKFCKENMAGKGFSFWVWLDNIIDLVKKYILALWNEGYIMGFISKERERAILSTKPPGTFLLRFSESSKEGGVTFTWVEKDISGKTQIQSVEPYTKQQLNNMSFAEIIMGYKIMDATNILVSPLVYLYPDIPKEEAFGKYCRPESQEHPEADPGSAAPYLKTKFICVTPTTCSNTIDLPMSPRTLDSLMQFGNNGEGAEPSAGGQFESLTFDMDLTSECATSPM

## C/C=C(\C)C(=O)OCC1=C2/C(=C\[C@@]3(C)CC[C@](O)(O3)[C@H](C)C[C@@H]2O)OC1=O [Compound 22]
U251MG cells [1]
  migration into the denuded area: slowed migration
pStat1
  effect on EGF-stimulated pStat1 levels: no effect
Stat1:Stat1
  effect on Stat1:Stat1 activity, cell-free EMSA: weak effects
U373MG cells
  IC50: 6.6 to 8.2 µM
pStat5
  effect on EGF-stimulated pStat5 levels: no effect
U251MG cells [2]
  chromatid structures and sister-chromatids segregation (mitosis): caused defects
MCF-7 cells
  IC50: 4.8 to 9.6 µM
U251MG cells [3]
  cell proliferation measured by BrdU incorporation: significantly impaired
NIH3T3 cells
  effects on NIH3T3 colony numbers: moderate or none
Stat3:Stat3; 5 μM, 30 min pre-incubation, NIH3T3/v-Src nuclear extracts
  Stat3:Stat3/DNA-binding activity (complexation), cell-free EMSA: diminished
Stat3:Stat3; in the presence of 50 μM Cys
  Stat3:Stat3/DNA complexation in the presence of Cys: strongly inhibited
